Bridge positions count the residues as written; N and C are the ends. Square brackets hold non-standard residues; d marks the D form. Peptide text beside a SMILES is read from it. Phe(4-F) = N[C@@H](Cc1ccc(F)cc1)C(=O)O; dPhe(4-F) = N[C@H](Cc1ccc(F)cc1)C(=O)O; 2Nal = N[C@@H](Cc1ccc2ccccc2c1)C(=O)O; 3Pal = N[C@@H](Cc1cccnc1)C(=O)O; Tle = CC(C)(C)[C@H](N)C(=O)O
Legend:
[1] = biological target: Somatostatin receptor; assay: Antagonism of in vitro SRIF inhibition of GH release in rat in vitro pituitary cell assay; assay type: functional, cell-based; conditions: pituitary gland cell
Method in brief: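 Dispersed adult male rat anterior pituitary cells (trypsin/DNase), about 200 000 cells/well, cultured 4–5 days at 37 °C. GH measured by double-antibody RIA. IC50 versus SRIF, mean ± SEM of n dose–response curves.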

[2] = biological target: Somatostatin receptor type 1 (Homo sapiens, UniProt P30872); assay: The compound was tested for binding affinity against human Somatostatin receptor type 1
Sequence of Somatostatin receptor type 1 (P30872 whole entry): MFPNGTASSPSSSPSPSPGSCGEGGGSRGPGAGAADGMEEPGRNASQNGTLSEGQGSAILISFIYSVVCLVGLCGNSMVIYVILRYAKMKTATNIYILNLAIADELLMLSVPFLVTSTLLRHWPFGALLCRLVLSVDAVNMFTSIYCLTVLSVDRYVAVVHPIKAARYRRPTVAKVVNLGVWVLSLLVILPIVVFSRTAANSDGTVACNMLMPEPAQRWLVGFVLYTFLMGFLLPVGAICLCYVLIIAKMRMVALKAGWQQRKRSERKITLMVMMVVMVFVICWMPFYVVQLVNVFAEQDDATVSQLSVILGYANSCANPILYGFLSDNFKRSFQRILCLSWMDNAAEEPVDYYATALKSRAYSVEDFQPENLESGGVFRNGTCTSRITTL
Method in brief: (§1)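 Membranes from CHO-K1 cells transfected with the cloned human receptor. Terminated by filtration on PEI-soaked GF/C filters. Nonspecific binding defined with 1.0 μM SRIF. Mean ± SEM; single values are from one experiment.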

[3] = biological target: Somatostatin receptor type 5 (Homo sapiens, UniProt P35346); assay: The compound was tested for binding affinity against human Somatostatin receptor type 5; method in brief: as §1
Sequence of Somatostatin receptor type 5 (P35346 whole entry): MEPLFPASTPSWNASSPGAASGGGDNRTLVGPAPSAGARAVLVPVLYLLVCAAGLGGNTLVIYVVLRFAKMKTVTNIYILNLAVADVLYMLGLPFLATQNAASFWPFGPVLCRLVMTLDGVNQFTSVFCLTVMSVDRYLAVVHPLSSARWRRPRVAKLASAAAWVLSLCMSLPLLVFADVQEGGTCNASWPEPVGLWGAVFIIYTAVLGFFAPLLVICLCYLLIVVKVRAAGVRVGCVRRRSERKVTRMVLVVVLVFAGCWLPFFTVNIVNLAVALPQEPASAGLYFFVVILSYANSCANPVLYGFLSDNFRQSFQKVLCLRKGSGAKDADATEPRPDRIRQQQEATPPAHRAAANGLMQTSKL

[4] = biological target: Somatostatin receptor type 3 (Homo sapiens, UniProt P32745); assay: The compound was tested for binding affinity against human Somatostatin receptor type 3
Sequence of Somatostatin receptor type 3 (P32745 whole entry): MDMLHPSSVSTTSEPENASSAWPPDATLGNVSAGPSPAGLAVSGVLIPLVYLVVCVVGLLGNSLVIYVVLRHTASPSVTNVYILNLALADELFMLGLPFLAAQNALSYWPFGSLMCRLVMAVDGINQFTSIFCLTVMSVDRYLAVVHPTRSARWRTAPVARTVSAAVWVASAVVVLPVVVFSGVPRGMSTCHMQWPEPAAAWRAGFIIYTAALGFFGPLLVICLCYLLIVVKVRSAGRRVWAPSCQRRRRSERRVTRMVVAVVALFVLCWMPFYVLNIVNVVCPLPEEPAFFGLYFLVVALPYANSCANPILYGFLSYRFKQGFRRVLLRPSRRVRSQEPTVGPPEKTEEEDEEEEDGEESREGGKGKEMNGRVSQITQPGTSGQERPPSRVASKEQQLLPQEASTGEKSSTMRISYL
Method in brief: (§2)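 CHO-K1 cells stably transfected (calcium phosphate) with cloned human sst3 or sst4. Membranes made in ice-cold 50 mM Tris-HCl, resuspended in 10 mM Tris-HCl, then incubated 30 min at 37 °C with 0.05 nM [125I]Tyr11-SRIF in HEPES pH 7.4 with BSA, MgCl2 and protease inhibitors. Filtered on GF/C; nonspecific binding with 1.0 µM SRIF. Mean ± SEM, or one experiment.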

[5] = biological target: Somatostatin receptor type 2 (Homo sapiens, UniProt P30874); assay: The compound was tested for binding affinity against human Somatostatin receptor type 2
Sequence of Somatostatin receptor type 2 (P30874 whole entry): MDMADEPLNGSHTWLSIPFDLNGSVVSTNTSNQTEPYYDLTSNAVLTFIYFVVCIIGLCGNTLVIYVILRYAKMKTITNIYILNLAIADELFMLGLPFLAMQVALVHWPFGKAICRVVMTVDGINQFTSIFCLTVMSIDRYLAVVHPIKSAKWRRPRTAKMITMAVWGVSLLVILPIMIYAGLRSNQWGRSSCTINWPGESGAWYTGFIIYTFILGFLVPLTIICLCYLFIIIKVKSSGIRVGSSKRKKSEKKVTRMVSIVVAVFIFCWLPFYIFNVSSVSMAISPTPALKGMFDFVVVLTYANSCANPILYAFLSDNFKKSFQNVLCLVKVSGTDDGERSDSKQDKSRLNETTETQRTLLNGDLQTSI
Method in brief: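 Membranes from CHO-K1 cells transfected with the cloned human sst2. Incubated 30 min at 37 °C with 0.05 nM [125I]MK-678 in HEPES pH 7.4 with BSA, MgCl2, Trasylol, bacitracin and PMSF. Filtration on PEI-soaked GF/C filters. Nonspecific binding defined with 1.0 μM SRIF. Mean ± SEM; single values are from one experiment.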

[6] = biological target: Somatostatin receptor type 4 (Homo sapiens, UniProt P31391); assay: The compound was tested for binding affinity against human Somatostatin receptor type 4; method in brief: as §2
Sequence of Somatostatin receptor type 4 (P31391 whole entry): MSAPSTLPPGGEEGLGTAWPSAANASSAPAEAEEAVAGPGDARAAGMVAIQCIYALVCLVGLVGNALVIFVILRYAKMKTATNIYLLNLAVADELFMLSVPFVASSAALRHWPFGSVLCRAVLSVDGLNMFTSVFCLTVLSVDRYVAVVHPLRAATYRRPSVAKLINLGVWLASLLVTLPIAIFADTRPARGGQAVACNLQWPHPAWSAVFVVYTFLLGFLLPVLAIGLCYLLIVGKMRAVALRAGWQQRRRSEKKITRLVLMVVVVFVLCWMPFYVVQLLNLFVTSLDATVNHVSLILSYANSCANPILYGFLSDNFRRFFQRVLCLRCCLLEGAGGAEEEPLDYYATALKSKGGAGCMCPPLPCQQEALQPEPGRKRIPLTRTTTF

CC(C)[C@H]1NC(=O)[C@H](CCCCN)NC(=O)[C@@H](Cc2c[nH]c3ccccc23)NC(=O)[C@H](Cc2cccnc2)NC(=O)[C@@H](NC(=O)[C@@H](N)Cc2ccc(F)cc2)CSSC[C@H](C(=O)N[C@@H](Cc2ccc3ccccc3c2)C(N)=O)NC1=O
IC50 [1]: 6.5 nM

NCCCC[C@@H]1NC(=O)[C@@H](Cc2c[nH]c3ccccc23)NC(=O)[C@H](Cc2cccnc2)NC(=O)[C@@H](NC(=O)[C@@H](N)Cc2ccc3ccccc3c2)CSSC[C@@H](C(=O)N[C@@H](Cc2ccc3ccccc3c2)C(N)=O)NC(=O)CNC1=O
IC50 [1]: 1510 nM

C[C@@H](O)[C@@H]1NC(=O)[C@H](CCCCN)NC(=O)[C@@H](Cc2c[nH]c3ccccc23)NC(=O)[C@H](Cc2ccccn2)NC(=O)C(NC(=O)[C@@H](N)Cc2ccc(Cl)cc2)CSSCC(C(=O)N[C@@H](Cc2ccc3ccccc3c2)C(N)=O)NC1=O (stereo in doubt)
IC50 [1]: 135 nM

CC(C)[C@H]1NC(=O)[C@H](CCCCN)NC(=O)[C@@H](Cc2c[nH]c3ccccc23)NC(=O)[C@H](Cc2c[nH]cn2)NC(=O)C(NC(=O)[C@@H](N)Cc2ccc(F)cc2)CSSCC(C(=O)N[C@@H](Cc2ccc(F)cc2)C(N)=O)NC1=O (stereo in doubt) [listing 1 of 2 here]
IC50 [1]: 105 nM

CC(C)[C@H]1NC(=O)[C@H](CCCCN)NC(=O)[C@@H](Cc2c[nH]c3ccccc23)NC(=O)[C@H](Cc2cccnc2)NC(=O)[C@@H](NC(=O)[C@@H](N)Cc2c(F)c(F)c(F)c(F)c2F)CSSC[C@H](C(=O)N[C@@H](Cc2c(F)c(F)c(F)c(F)c2F)C(N)=O)NC1=O
IC50 [1]: 292 nM

CC(C)[C@H]1NC(=O)[C@H](CCCCN)NC(=O)[C@@H](Cc2c[nH]c3ccccc23)NC(=O)[C@H](Cc2c[nH]cn2)NC(=O)C(NC(=O)[C@@H](N)Cc2ccc(F)cc2)CSSCC(C(=O)N[C@@H](Cc2ccc(F)cc2)C(N)=O)NC1=O (stereo in doubt) [listing 2 of 2 here]
Ki [2]: 1950 nM | Ki [3]: 173 nM | Ki [4]: 269 nM | Ki [5]: 31 nM | Ki [6]: 847 nM

CC(C)[C@H]1NC(=O)[C@H](CCCCN)NC(=O)[C@@H](Cc2c[nH]c3ccccc23)NC(=O)[C@H](Cc2c[nH]cn2)NC(=O)C(NC(=O)[C@@H](N)Cc2ccccc2F)CSSCC(C(=O)N[C@@H](Cc2ccccc2F)C(N)=O)NC1=O (stereo in doubt)
Ki [2]: 37 nM | Ki [3]: 972 nM | Ki [4]: 382 nM | Ki [5]: 176 nM | Ki [6]: > 1000 nM

CC(C)(C)[C@@H]1NC(=O)[C@H](CCCCN)NC(=O)[C@@H](Cc2c[nH]c3ccccc23)NC(=O)[C@H](Cc2cccnc2)NC(=O)[C@H](NC(=O)[C@H](N)Cc2ccc(F)cc2)CSSC[C@@H](C(=O)N[C@@H](Cc2ccc3ccccc3c2)C(N)=O)NC1=O (H-[dPhe(4-F)][dC][3Pal][dW]K[Tle]C[2Nal]-NH2; disulfide 2-7)
Ki [2]: > 1000 nM | Ki [3]: 260 nM | Ki [4]: 555 nM | Ki [5]: 132 nM | Ki [6]: 888 nM

CC(C)C[C@@H]1NC(=O)[C@H](CCCCN)NC(=O)[C@@H](Cc2c[nH]c3ccccc23)NC(=O)[C@H](Cc2cccnc2)NC(=O)[C@H](NC(=O)[C@@H](N)Cc2ccc3ccccc3c2)CSSC[C@@H](C(=O)N[C@@H](Cc2ccc3ccccc3c2)C(N)=O)NC1=O
Ki [2]: 415 nM | Ki [3]: 968 nM | Ki [4]: 243 nM | Ki [5]: 543 nM | Ki [6]: 728 nM

CC(C)[C@@H]1NC(=O)[C@H](CCCCN)NC(=O)[C@@H](Cc2c[nH]c3ccccc23)NC(=O)[C@H](Cc2ccc(O)cc2)NC(=O)[C@H](NC(=O)[C@@H]2Cc3ccccc3CN2)CSSC[C@@H](C(=O)N2Cc3ccccc3C[C@H]2C(N)=O)NC1=O
Ki [2]: 1030 nM | Ki [3]: > 1000 nM | Ki [4]: 802 nM | Ki [5]: 345 nM | Ki [6]: > 1000 nM

CC(C)(C)[C@@H]1NC(=O)[C@H](CCCCN)NC(=O)[C@@H](Cc2c[nH]c3ccccc23)NC(=O)[C@H](Cc2cccnc2)NC(=O)[C@H](NC(=O)[C@@H](N)Cc2c[nH]c3ccccc23)CSSC[C@@H](C(=O)N[C@@H](Cc2ccc3ccccc3c2)C(N)=O)NC1=O (H-W[dC][3Pal][dW]K[Tle]C[2Nal]-NH2; disulfide 2-7)
Ki [2]: > 1000 nM | Ki [3]: 2250 nM | Ki [4]: 210 nM | Ki [5]: 84 nM | Ki [6]: > 1000 nM

CC(C)(C)[C@@H]1NC(=O)[C@H](CCCCN)NC(=O)[C@@H](Cc2c[nH]c3ccccc23)NC(=O)[C@H](Cc2cccnc2)NC(=O)[C@H](NC(=O)[C@@H](N)Cc2ccc(F)cc2)CSSC[C@@H](C(=O)N[C@@H](Cc2ccc3ccccc3c2)C(N)=O)NC1=O (H-[Phe(4-F)][dC][3Pal][dW]K[Tle]C[2Nal]-NH2; disulfide 2-7)
Ki [2]: > 1000 nM | Ki [3]: 535 nM | Ki [4]: 231 nM | Ki [5]: 26 nM | Ki [6]: > 1000 nM

NCCCC[C@@H]1NC(=O)[C@@H](Cc2c[nH]c3ccccc23)NC(=O)[C@H](Cc2cccnc2)NC(=O)[C@H](NC(=O)[C@@H](N)Cc2ccc3ccccc3c2)CSSC[C@@H](C(=O)N[C@@H](Cc2ccc3ccccc3c2)C(N)=O)NC(=O)CNC1=O
Ki [2]: 413 nM | Ki [3]: 382 nM | Ki [4]: 192 nM | Ki [5]: 163 nM | Ki [6]: 1570 nM

CC(C)[C@@H]1NC(=O)[C@H](CCCCN)NC(=O)[C@@H](Cc2c[nH]c3ccccc23)NC(=O)[C@H](Cc2cccnc2)NC(=O)[C@H](NC(=O)[C@@H](N)Cc2ccccc2F)CSSC[C@@H](C(=O)N[C@@H](Cc2ccccc2F)C(N)=O)NC1=O
Ki [2]: 186 nM | Ki [3]: 1580 nM | Ki [4]: 385 nM | Ki [5]: 241 nM | Ki [6]: > 1000 nM

CC[C@H](C)[C@@H]1NC(=O)[C@H](CCCCN)NC(=O)[C@@H](Cc2c[nH]c3ccccc23)NC(=O)[C@H](Cc2ccc(O)cc2)NC(=O)[C@H](NC(=O)[C@@H](N)Cc2ccc(-c3ccccc3)cc2)CSSC[C@@H](C(=O)N[C@@H](Cc2ccc(-c3ccccc3)cc2)C(N)=O)NC1=O
Ki [2]: > 1000 nM | Ki [3]: 689 nM | Ki [4]: 1350 nM | Ki [5]: 2230 nM | Ki [6]: > 1000 nM

CC(C)[C@@H]1NC(=O)[C@H](CCCCN)NC(=O)[C@@H](Cc2c[nH]c3ccccc23)NC(=O)[C@H](Cc2cccnc2)NC(=O)[C@H](NC(=O)[C@@H](N)Cc2ccc(Cl)cc2)CSSC[C@@H](C(=O)N[C@@H](Cc2ccc(Cl)cc2)C(N)=O)NC1=O
Ki [2]: > 1000 nM | Ki [3]: 139 nM | Ki [4]: 51 nM | Ki [5]: 32 nM | Ki [6]: 301 nM

CC(C)[C@@H]1NC(=O)[C@H](CCCCN)NC(=O)[C@@H](Cc2c[nH]c3ccccc23)NC(=O)[C@H](Cc2cccnc2)NC(=O)[C@H](NC(=O)[C@@H](N)Cc2ccc3ccccc3c2)CSSC[C@@H](C(=O)N[C@@H](Cc2ccc3ccccc3c2)C(N)=O)NC1=O
Ki [2]: 348 nM | Ki [3]: 524 nM | Ki [4]: 171 nM | Ki [5]: 81 nM | Ki [6]: > 1000 nM

CC(C)(C)[C@@H]1NC(=O)[C@H](CCCCN)NC(=O)[C@@H](Cc2c[nH]c3ccccc23)NC(=O)[C@H](Cc2cccnc2)NC(=O)[C@H](NC(=O)[C@@H](N)Cc2ccc3ccccc3c2)CSSC[C@@H](C(=O)N[C@@H](Cc2ccc3ccccc3c2)C(N)=O)NC1=O (H-[2Nal][dC][3Pal][dW]K[Tle]C[2Nal]-NH2; disulfide 2-7)
Ki [2]: > 1000 nM | Ki [3]: 631 nM | Ki [4]: 371 nM | Ki [5]: 35 nM | Ki [6]: 145 nM

CC(C)(C)[C@@H]1NC(=O)[C@H](CCCCN)NC(=O)[C@@H](Cc2c[nH]c3ccccc23)NC(=O)[C@H](Cc2cccnc2)NC(=O)[C@H](NC(=O)[C@H](N)Cc2ccc(Cl)cc2)CSSC[C@@H](C(=O)N[C@H](Cc2ccc(Cl)cc2)C(N)=O)NC1=O
Ki [2]: > 1000 nM | Ki [3]: 153 nM | Ki [4]: 1190 nM | Ki [5]: 56 nM | Ki [6]: 2880 nM

C[C@@H](O)[C@@H]1NC(=O)[C@H](CCCCN)NC(=O)[C@@H](Cc2c[nH]c3ccccc23)NC(=O)[C@@H](Cc2ccccn2)NC(=O)C(NC(=O)[C@@H](N)Cc2ccc(Cl)cc2)CSSCC(C(=O)N[C@@H](Cc2ccc3ccccc3c2)C(N)=O)NC1=O (stereo in doubt)
Ki [2]: 1030 nM | Ki [3]: 70 nM | Ki [4]: 53 nM | Ki [5]: 14 nM | Ki [6]: > 1000 nM

CC(C)[C@@H]1NC(=O)[C@H](CCCCN)NC(=O)[C@@H](Cc2c[nH]c3ccccc23)NC(=O)[C@H](Cc2cccnc2)NC(=O)[C@H](NC(=O)[C@H](N)Cc2ccc(F)cc2)CSSC[C@@H](C(=O)N[C@H](Cc2ccc(F)cc2)C(N)=O)NC1=O
Ki [2]: > 1000 nM | Ki [3]: 694 nM | Ki [4]: 838 nM | Ki [5]: 106 nM | Ki [6]: > 1000 nM

CC(C)[C@@H]1NC(=O)[C@H](CCCCN)NC(=O)[C@@H](Cc2c[nH]c3ccccc23)NC(=O)[C@H](Cc2cccnc2)NC(=O)[C@H](NC(=O)[C@@H](N)Cc2ccc(Cl)cc2)CSSC[C@@H](C(=O)N[C@@H](Cc2ccc3ccccc3c2)C(N)=O)NC1=O
Ki [2]: > 1000 nM | Ki [3]: 240 nM | Ki [4]: 85 nM | Ki [5]: 25 nM | Ki [6]: 1590 nM

CC[C@H](C)[C@@H]1NC(=O)[C@H](CCCCN)NC(=O)[C@@H](Cc2c[nH]c3ccccc23)NC(=O)[C@H](Cc2cccnc2)NC(=O)[C@H](NC(=O)[C@@H](N)Cc2ccc3ccccc3c2)CSSC[C@@H](C(=O)N[C@@H](Cc2ccc3ccccc3c2)C(N)=O)NC1=O (H-[2Nal][dC][3Pal][dW]KIC[2Nal]-NH2; disulfide 2-7)
Ki [2]: 172 nM | Ki [3]: 847 nM | Ki [4]: 152 nM | Ki [5]: > 1000 nM | Ki [6]: 1040 nM
